What was measured:
Assay type in all cases: functional
[1] = tested on: DU-145; experiment: Cytotoxicity against human DU145 cells assessed as cellular growth at 10 uM after 48 hrs by SRB assay
Method in brief: (§1)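 NCI60 single-dose screen of cells in RPMI 1640 with 5% FBS and 2 mM L-glutamine, preincubated 24 h at 37 °C, 5% CO₂. Cells were then exposed 48 h to compound added from DMSO stock. TCA-fixed, stained with 0.4% SRB in 1% acetic acid, dye solubilised in 10 mM Tris base and read at 515 nm. Growth is given as percent of untreated control.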

[2] = tested on: PC-3; experiment: Cytotoxicity against human PC3 cells assessed as cellular growth at 10 uM after 48 hrs by SRB assay
Method in brief: (§2)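 NCI-60 panel lines grown in RPMI 1640 with 5% FBS and 2 mM L-glutamine. Plated at 5000–40,000 cells/well and preincubated 24 h at 37 °C, 5% CO₂, with time-zero plates fixed in TCA. Compounds, dissolved in DMSO and diluted in medium, were applied for 48 h. Cells were TCA-fixed (10% final for adherent, 16% for suspension) and stained with 0.4% SRB in 1% acetic acid. Dye was solubilised in 10 mM Tris base and read at 515 nm; growth was expressed as a percentage of untreated control.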

[3] = tested on: KM12; experiment: Cytotoxicity against human KM12 cells assessed as cellular growth at 10 uM after 48 hrs by SRB assay; method in brief: as §1
[4] = tested on: NCI-H23; experiment: Cytotoxicity against human NCI-H23 cells assessed as cellular growth at 10 uM after 48 hrs by SRB assay; method in brief: as §2
[5] = tested on: CCRF-CEM; experiment: Cytotoxicity against human CCRF-CEM cells assessed as cellular growth at 10 uM after 48 hrs by SRB assay; method in brief: as §1
[6] = tested on: SR; experiment: Cytotoxicity against human SR cells assessed as cellular growth at 10 uM after 48 hrs by SRB assay; method in brief: as §2
[7] = tested on: A549; experiment: Cytotoxicity against human A549 cells assessed as cellular growth at 10 uM after 48 hrs by SRB assay; method in brief: as §1
[8] = tested on: HOP-62; experiment: Cytotoxicity against human HOP62 cells assessed as cellular growth at 10 uM after 48 hrs by SRB assay; method in brief: as §1
[9] = tested on: LOX IMVI; experiment: Cytotoxicity against human LOXIMVI cells assessed as cellular growth at 10 uM after 48 hrs by SRB assay; method in brief: as §1
[10] = tested on: SK-MEL-5; experiment: Cytotoxicity against human SK-MEL-5 cells assessed as cellular growth at 10 uM after 48 hrs by SRB assay; method in brief: as §2
[11] = tested on: OVCAR-4; experiment: Cytotoxicity against human OVCAR4 cells assessed as cellular growth at 10 uM after 48 hrs by SRB assay; method in brief: as §2
[12] = tested on: OVCAR-8; experiment: Cytotoxicity against human OVCAR8 cells assessed as cellular growth at 10 uM after 48 hrs by SRB assay; method in brief: as §2
[13] = tested on: ACHN; experiment: Cytotoxicity against human ACHN cells assessed as cellular growth at 10 uM after 48 hrs by SRB assay; method in brief: as §1
[14] = tested on: CAKI-1; experiment: Cytotoxicity against human Caki1 cells assessed as cellular growth at 10 uM after 48 hrs by SRB assay; method in brief: as §1
[15] = tested on: UO-31; experiment: Cytotoxicity against human UO31 cells assessed as cellular growth at 10 uM after 48 hrs by SRB assay; method in brief: as §2
[16] = tested on: MDA-MB-468; experiment: Cytotoxicity against human MDA-MB-468 cells assessed as cellular growth at 10 uM after 48 hrs by SRB assay; method in brief: as §2
[17] = tested on: OVCAR-3; experiment: Antitumor activity against human OVCAR3 cells after 48 hrs by SRB assay; conditions: OVCAR-3, 48 h
Method in brief: (§3)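 NCI60 panel in RPMI 1640 with 5% FBS and 2 mM L-glutamine. Cells were plated at 5000–40,000/well by doubling time, held 24 h, then time-zero plates were TCA-fixed. Five concentrations (10-fold or half-log dilutions of DMSO stocks) were applied for 48 h at 37 °C, 5% CO2. Cells were fixed with cold TCA (10% final adherent, 16% suspension) and stained with 0.4% SRB. Bound dye was dissolved in 10 mM Tris and read at 515 nm. GI50, TGI and LC50 were calculated per line.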

[18] = tested on: NCI/ADR-RES; experiment: Antitumor activity against human NCI/ADR-RES cells after 48 hrs by SRB assay; method in brief: as §3
[19] = tested on: UO-31; experiment: Antitumor activity against human UO31 cells after 48 hrs by SRB assay; conditions: UO-31, 48 h
Method in brief: (§4)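 NCI60 panel cells grown in RPMI 1640 with 5% FBS and 2 mM L-glutamine, plated at 5000–40,000 cells/well and preincubated 24 h at 37 °C, 5% CO₂. Compound was added from DMSO at five concentrations, 10-fold or 1/2 log dilutions, then incubated 48 h.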

[20] = tested on: OVCAR-5; experiment: Antitumor activity against human OVCAR5 cells after 48 hrs by SRB assay; conditions: OVCAR-5, 48 h; method in brief: as §3
[21] = tested on: IGROV-1; experiment: Antitumor activity against human IGROV1 cells after 48 hrs by SRB assay; conditions: IGROV-1, 48 h; method in brief: as §3
[22] = tested on: NCI-H23; experiment: Antitumor activity against human NCI-H23 cells after 48 hrs by SRB assay; conditions: NCI-H23, 48 h; method in brief: as §3
[23] = tested on: SR; experiment: Antitumor activity against human SR cells after 48 hrs by SRB assay; method in brief: as §4
[24] = tested on: MOLT-4; experiment: Antitumor activity against human MOLT4 cells after 48 hrs by SRB assay; conditions: MOLT-4, 48 h; method in brief: as §3
[25] = tested on: CCRF-CEM; experiment: Antitumor activity against human CCRF-CEM cells after 48 hrs by SRB assay; method in brief: as §3
[26] = tested on: SK-MEL-28; experiment: Antitumor activity against human SK-MEL-28 cells after 48 hrs by SRB assay; conditions: SK-MEL-28, 48 h; method in brief: as §4
[27] = read-out: LC50 (the source's name)
[28] = read-out: pLC50 (the source's name) (converted)

## COc1ccc(/C(=C2/O[C@@H]([C@H]3COC(C)(C)O3)[C@H]3OC(C)(C)O[C@@H]23)c2cc(OC)c(OC)c(OC)c2)cc1O
[1]
  Activity: 34.8%
[2]
  Activity: 30.63%
[3]
  Activity: 26.71%
[4]
  Activity: 72.29%
[5]
  Activity: 47.94%
[6]
  Activity: 25.4%
[7]
  Activity: 84.24%
[8]
  Activity: 48.49%
[9]
  Activity: 36.94%
[10]
  Activity: 59.59%
[11]
  Activity: 99.15%
[12]
  Activity: 68.27%
[13]
  Activity: 44.73%
[14]
  Activity: 93.05%
[15]
  Activity: 49.1%
[16]
  Activity: 96.42%
[17]
  GI50: 2.38 µM
  TGI: 5.34 µM
[17]; [27]
  CC50: 22.9 µM
[18]
  GI50: 2.52 µM
  LC50: > 100 µM
  TGI: 6.91 µM
[19]; read-out: GI50
  GI50: 7.53 µM
[19]; [27]
  CC50: > 100 µM
[19]; read-out: TGI
  TGI: 77.8 µM
[19]; read-out: pGI50 (converted)
  GI50: 7.59 µM
[19]; [28]
  CC50: > 100 µM
[19]; read-out: pTGI (converted)
  TGI: 77.6 µM
[20]; read-out: GI50
  GI50: > 1 µM
[20]; [27]
  CC50: > 100 µM
[20]; read-out: TGI
  TGI: > 100 µM
[20]; read-out: pGI50 (converted)
  GI50: 100 µM
[20]; [28]
  CC50: > 100 µM
[20]; read-out: pTGI (converted)
  TGI: > 100 µM
[21]; read-out: GI50
  GI50: 3.32 µM
[21]; [27]
  CC50: > 100 µM
[21]; read-out: TGI
  TGI: > 100 µM
[21]; read-out: pGI50 (converted)
  GI50: 33.1 µM
[21]; [28]
  CC50: > 100 µM
[21]; read-out: pTGI
  TGI: > 100 µM
[22]; read-out: GI50
  GI50: 7.98 µM
[22]; [27]
  CC50: > 100 µM
[22]; read-out: TGI
  TGI: 46 µM
[22]; read-out: pGI50 (converted)
  GI50: 7.94 µM
[22]; [28]
  CC50: > 100 µM
[22]; read-out: pTGI (converted)
  TGI: 45.7 µM
[23]; read-out: GI50
  GI50: 6.27 µM
[23]; [27]
  CC50: > 100 µM
[23]; read-out: TGI
  TGI: > 100 µM
[23]; read-out: pGI50 (converted)
  GI50: 6.31 µM
[23]; [28]
  CC50: > 100 µM
[23]; read-out: pTGI
  TGI: > 100 µM
[24]
  LC50 (concentration killing 50% of cells): > 100 µM
[24]; read-out: GI50
  GI50: 6.93 µM
[24]; read-out: TGI
  TGI: > 100 µM
[24]; read-out: pGI50 (converted)
  GI50: 6.92 µM
[24]; [28]
  CC50: > 100 µM
[24]; read-out: pTGI
  TGI: > 100 µM
[25]; read-out: GI50
  GI50: 3.75 µM
[25]; [27]
  CC50: > 100 µM
[25]; read-out: TGI
  TGI: > 100 µM
[25]; read-out: pGI50 (converted)
  GI50: 3.72 µM
[25]; [28]
  CC50: > 100 µM
[25]; read-out: pTGI
  TGI: > 100 µM
[26]
  LC50 (50% lethal concentration): > 100 µM
[26]; read-out: GI50
  GI50: 5.45 µM
[26]; read-out: TGI
  TGI: > 100 µM
[26]; read-out: pGI50 (converted)
  GI50: 5.5 µM
[26]; [28]
  CC50: > 100 µM
[26]; read-out: pTGI
  TGI: > 100 µM
